In PubChem BioAssay:
Active and inactive are the calls of the source.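 Rule for the calls, unless noted: active = viability at or under a set limit in both replicates, limit being median viability minus 3 SD (cut at about 48% in these data, passing the limit was not always enough); inconclusive = at or under the limit in just one replicate; inactive = at or above the limit in both replicates.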

What was measured:
[1] = reduced viability of SK-BR-3 breast cancer cells – cell-based, 24 h, human, pilot screen (AID 572;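 active = viability at or below 10% of carrier control in both of two separate runs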;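 note: compound exposure lasted between 18 and 24 h rather than exactly 24 h; 100% = carrier-treated control wells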); conditions: SK-BR-3 viability, CellTiter-Glo luminescence, at 10 µM, stronger effect = lower value
[2] = HUVEC growth inhibition – cell-based, human, primary screen (AID 575;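 active = viability at or below 30% in both replicate assays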;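 note: 100% = median of untreated cell wells with 0.1% DMSO on each plate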); conditions: HUVEC proliferation, CellTiter-Glo luminescence, 72 h; at 10 µM; stronger effect = lower value
How it was run: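 Test system: primary human umbilical vein endothelial cells; medium: endothelial basal medium with 2% FBS plus growth supplements; dosing: 10 µM compound only; times: 72 h treatment at 37 °C; signal: CTG luminescence; read-out: % viability relative to median vehicle-well signal on each plate; control set: vehicle and MePR control wells; plate: 384-well, collagen-coated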

[3] = H69AR cell proliferation blockers – human, duplicate replicates, primary screen (AID 580); conditions: H69AR lung tumor cells viability, ATP luminescence, 72 h; at 10 µM; stronger effect = lower value;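 note: 100% = mean luminescence of untreated wells and 0% = no signal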
[4] = MRP1 drug-resistance reversers in H69AR cells – cell-based, doxorubicin co-treatment, pilot screen (AID 601;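 active = viability loss from added drug above about 55%, and viability with drug at most 40%, in both replicates, limit read from the data, passing the limit was not always enough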); conditions: CellTiter-Glo, 72 h, at 10 µM; for differential viability (reversal): stronger effect = higher value
[5] = yeast transport mutant growth inhibition pilot in 384-well plates, post-Golgi transport modulator project (AID 636; in the data active = inhibition above about 31%); conditions: absorbance 615 nm, about 18 h, stronger effect = higher value
[6] = growth suppression of yeast trafficking mutant, preliminary HTS, modulators of trafficking downstream of Golgi apparatus project, 1536-format plate, OD 615 nm (AID 637; in the data active = inhibition above about 30%); conditions: yeast transport mutant growth, absorbance 615 nm, 18 h; stronger effect = higher value
[7] = H69AR cells + 2 uM doxorubicin, measured here: viability with 2 uM doxorubicin, stronger effect = lower value
[8] = H69AR cells, compound alone cytotoxicity

Compound	viability [1]	viability [2]	viability [3]	differential viability (reversal) ([4]; H69AR cells + 2 uM doxorubicin)	viability [4, 7]	viability [4, 8]	inhibition [5]	inhibition [6]
O=C(Nc1nnc(SCC(=O)N2CCCCC2)s1)C1CCCCC1	81% (inactive)	103% (inactive)	101% (inactive)	12.6% (inactive)	88.8%	101%	-2.13% (inactive)	0.73% (inactive)
Cc1cccc(-n2nnnc2SCc2csc(-c3ccccc3)n2)c1	95% (inactive)	101% (inactive)	93.9% (inactive)	5.89% (inactive)	88%	93.9%	6.44% (inactive)	2.58% (inactive)
CCCn1c(=O)c2[nH]c(C3CCCC3)nc2n(CCC)c1=O	100% (inactive)	77.3% (inactive)	70.7% (inactive)	50.8% (inactive)	19.9%	70.7%	-1.3% (inactive)	-1% (inactive)
Cc1csc(SCCn2c(N3CCCC3)nc3c2c(=O)[nH]c(=O)n3C)n1	94% (inactive)	105% (inactive)	100% (inactive)	-4.86% (inactive)	105%	100%	-1.49% (inactive)	-2.55% (inactive)
CCOC(=O)C1CCN(c2cc(C)nc3cc(-c4cccc(F)c4)nn23)CC1	86% (inactive)	105% (inactive)	90.4% (inactive)	7.95% (inactive)	82.4%	90.4%	-3.78% (inactive)	-6.91% (inactive)
C=CCNc1nc2c(c(=O)n(C)c(=O)n2C)n1CCCCCC	92% (inactive)	60.4% (inactive)	82.6% (inactive)	0.165% (inactive)	82.4%	82.6%	-5.73% (inactive)	5.27% (inactive)
C=CCn1cnc2c(c1=O)c1nc3ccccc3nc1n2-c1ccc(C)cc1	105% (inactive)	97.2% (inactive)	86.9% (inactive)	-6.75% (inactive)	93.7%	86.9%	-5.48% (inactive)	-1.61% (inactive)
COc1ccc(-n2c(SCC(=O)N3CCCCC3C)nnc2-c2cccnc2)cc1 (configuration not stated)	87% (inactive)	98.7% (inactive)	102% (inactive)	10.5% (inactive)	91.1%	102%	-5.54% (inactive)	2% (inactive)
Cc1cc(NC(=O)CSc2nc(C3CC3)nc3sc4c(c23)CCC(C)C4)no1 (configuration not stated)	90% (inactive)	108% (inactive)	102% (inactive)	15.6% (inactive)	86.4%	102%	-5.2% (inactive)	-0.18% (inactive)
COc1cc(C(=O)OC(C)CN2CCCC2)cc(OC)c1OC (configuration not stated)	99% (inactive)	98.1% (inactive)	108% (inactive)	11.5% (inactive)	97%	108%	-3.65% (inactive)	0.55% (inactive)
COc1ccc(S(=O)(=O)Nc2ccccc2SC)cc1C	94% (inactive)	87.8% (inactive)	87% (inactive)	-8.52% (inactive)	95.5%	87%	-6.99% (inactive)	0% (inactive)
COC(=O)c1ccccc1NC(=O)C12CCC(C)(C(=O)O1)C2(C)C (configuration not stated)	84% (inactive)	87.6% (inactive)	90.5% (inactive)	13.7% (inactive)	76.8%	90.5%	-6.58% (inactive)	0% (inactive)
CC(=O)Nc1c(C(=O)O)[nH]c2ccccc12	103% (inactive)	97.9% (inactive)	104% (inactive)	3.33% (inactive)	101%	104%	-4.46% (inactive)	-8.36% (inactive)
COc1ccc(CN2C(=O)[C@@H]3C(c4ccc(F)cc4)=NO[C@@H]3C2=O)cc1	91% (inactive)	114% (inactive)	89.1% (inactive)	3.49% (inactive)	85.6%	89.1%	-6.62% (inactive)	1.64% (inactive)
Cc1ccc(-c2nc3cc(NC(=O)C(C)C)ccc3o2)cc1C	80% (inactive)	51.8% (inactive)	72.9% (inactive)	2.97% (inactive)	69.9%	72.9%	-4.66% (inactive)	-8.55% (inactive)
c1ccc(OCc2nc(-c3ccccc3)no2)cc1	98% (inactive)	92.5% (inactive)	93.5% (inactive)	3.62% (inactive)	89.9%	93.5%	0.14% (inactive)	29.5% (inactive)
COc1ccc(S(=O)(=O)N2CCN(S(=O)(=O)c3ccc4c(c3)OCCO4)CC2)cc1C	101% (inactive)	109% (inactive)	88.2% (inactive)	17.5% (inactive)	70.7%	88.2%	-5.33% (inactive)	1.09% (inactive)
Cc1ccc(O)c(-c2cc(C(=O)Nc3ccc(S(=O)(=O)N4CC(C)OC(C)C4)cc3)[nH]n2)c1 (configuration not stated)	92% (inactive)	56.7% (inactive)	34.8% (active)	-8.67% (inactive)	43.5%	34.8%	-11.1% (inactive)	-1.59% (inactive)
O=C(CSc1nc2ccccc2[nH]1)c1ccc2c(c1)OCO2	79% (inactive)	99.8% (inactive)	107% (inactive)	22.7% (inactive)	83.8%	107%	-0.68% (inactive)	-5.16% (inactive)
